The target of series [1] is Mitogen-activated protein kinase 14 (Mus musculus, UniProt P47811). As to the kind of experiment: Kd value and murine Mitogen-activated protein kinase p38 alpha complex was calculated.
The target of series [2] is Mitogen-activated protein kinase 14 (Mus musculus) (UniProt P47811).
The test system of series [3] is Mus musculus. As to the kind of experiment: Tested for plasma level after 90 min of 10 mg/kg dose administered in mice; Not detected. More on the design: dose 10 mg/kg. As to conditions: in vivo, 1.5 h. Type of series: ADME, organism-based. Summed up:
(§1)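 Plasma compound concentration (ng/mL) measured 90 min after oral dosing in LPS-stimulated mice at 10 or 30 mg/kg.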

For series [4], the target named is T1, Tumor necrosis factor (Homo sapiens, UniProt P01375). Nature of the series: Tested for inhibition of Tumor necrosis factor, alpha in THP cells. It counts as functional, cell-based. Summed up:
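THP-1 cells preincubated with or without compound 30 min at 37 °C, 5% CO2, then stimulated with LPS (1 μg/mL final) for a further 18–24 h. Human TNF-α in supernatant measured by ELISA.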

The target of series [5] is T1, Tumor necrosis factor. As to the kind of experiment: Tested for inhibition of Tumor necrosis factor, alpha in human whole blood. It counts as functional, tissue-based. Summed up: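 Freshly drawn heparinized human whole blood mixed with compound serially diluted in human type AB serum, held 30 min at 37 °C, then stimulated ex vivo with E. coli LPS 0111:B4 (50 ng/mL final). Incubation 5 h at 37 °C. Plasma TNF-α quantified by ELISA, DELFIA or electrochemiluminescence against an on-plate standard curve. Duplicate 11-point curves fitted to a 4-parameter logistic. EC50 is the geometric mean over at least three donors.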

Series [6] addresses Tumor necrosis factor (Mus musculus) (UniProt P06804). Nature of the series: Tested for inhibition of Tumor necrosis factor, alpha in LPS-stimulated mice at a dose of 10 mg/kg; Not statistically significant. As to conditions: at 10 mg/kg.
Series [7] in a line: Tested for plasma level after 90 min of 30 mg/kg dose administered in mice. As to conditions: mouse, read-out: Activity. More on the design: dose 30 mg/kg. Type of series: ADME, organism-based. Summed up: as §1
The target of series [8] is Tumor necrosis factor (Mus musculus) (UniProt P06804). Nature of the series: Tested for inhibition of Tumor necrosis factor, alpha in LPS-stimulated mice at a dose of 30 mg/kg.
Chain of Tumor necrosis factor (Mus musculus) (P06804 whole entry, looked up): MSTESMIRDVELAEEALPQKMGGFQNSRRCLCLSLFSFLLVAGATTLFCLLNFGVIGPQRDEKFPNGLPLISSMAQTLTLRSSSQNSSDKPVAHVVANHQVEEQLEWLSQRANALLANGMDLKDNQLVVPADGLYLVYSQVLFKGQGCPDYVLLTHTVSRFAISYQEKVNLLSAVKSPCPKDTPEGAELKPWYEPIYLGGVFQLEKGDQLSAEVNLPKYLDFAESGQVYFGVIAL
The nature of series [9]: Tested for plasma level after 90 min of 10 mg/kg dose administered in mice. Type of series: ADME, organism-based. As to conditions: mouse, read-out: Activity. Details: dose 10 mg/kg. The method in brief: as §1
The nature of series [10]: Partition coefficient (logP). It counts as physicochemical. As to conditions: octanol/water.
Series [11] concerns the target Tumor necrosis factor (Mus musculus) (UniProt P06804). As to the kind of experiment: Tested for inhibition of Tumor necrosis factor, alpha in LPS-stimulated mice at a dose of 10 mg/kg. The following applies: at 10 mg/kg.

Structures are written as SMILES. Active and inactive are the calls of the source. No cut-off for these calls is given here. Where only a bound is given, the exact number is not on record here.

Chain of Mitogen-activated protein kinase 14 (P47811 whole entry): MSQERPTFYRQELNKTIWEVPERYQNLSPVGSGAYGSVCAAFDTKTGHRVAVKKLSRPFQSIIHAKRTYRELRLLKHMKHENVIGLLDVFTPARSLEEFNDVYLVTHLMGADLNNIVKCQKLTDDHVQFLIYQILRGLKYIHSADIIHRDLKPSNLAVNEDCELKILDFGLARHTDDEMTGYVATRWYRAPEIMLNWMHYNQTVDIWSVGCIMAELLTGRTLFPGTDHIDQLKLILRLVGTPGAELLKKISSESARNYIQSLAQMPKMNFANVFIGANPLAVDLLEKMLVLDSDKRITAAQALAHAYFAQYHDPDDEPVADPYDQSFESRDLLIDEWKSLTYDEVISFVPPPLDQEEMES
Chain of Mitogen-activated protein kinase 14 (Mus musculus) (P47811 whole entry): as above
T1 sequence (P01375 whole entry): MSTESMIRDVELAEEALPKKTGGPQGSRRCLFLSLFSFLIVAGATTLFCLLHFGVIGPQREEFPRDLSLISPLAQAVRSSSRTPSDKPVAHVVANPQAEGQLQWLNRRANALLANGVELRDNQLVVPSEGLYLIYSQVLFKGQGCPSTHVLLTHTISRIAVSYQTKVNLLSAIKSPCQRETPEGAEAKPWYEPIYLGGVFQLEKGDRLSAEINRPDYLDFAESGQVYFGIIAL

For the compound `CC(C)(C)c1cc(NC(=O)Nc2ccc(OCCN3CCOCC3)c3ccccc23)n(C2CCCCC2)n1`, the Kd in series [1] was 23 nM. Besides, the Tm in series [2] came out at 54.8 °C.

As to `Cc1ccc(-n2nc(C(C)(C)C)cc2NC(=O)Nc2ccc(OCCN3CCNCC3)c3ccccc23)cc1`, in [1], the Kd is 12 nM. Moreover, the Tm in series [2] was 55.6 °C.

Take `CC1(c2cc(NC(=O)Nc3ccc(OCCN4CCOCC4)c4ccccc34)n(-c3ccccc3)n2)CCCCC1`: the Kd in [1] was 1.9 nM. Also, in [2], the Tm was found to be 58.1 °C.

For the compound `CC(C)(C)c1cc(NC(=O)Nc2ccc(OCCN3CCOCC3)c3ccccc23)n(-c2ccc(N)cc2)n1`, the Activity entry in series [3] is reported as “Not Active”. Also, the Kd in [1] was 0.16 nM. Besides, the EC50 in series [4] worked out at 9 nM; in series [5], 440 nM. In addition, in series [2], the Tm was determined as 61.4 °C. Moreover, the inhibition result in [6] was “inactive”.

As for `Cc1ccc(-n2nc(C(C)(C)C)cc2NC(=O)Nc2ccc(OCCN3C[C@@H](C)O[C@@H](C)C3)c3ccccc23)cc1`, the Kd in series [1] is 1.5 nM. In addition, the Tm in series [2] came to 58.4 °C.

In the case of `COc1ccc(-n2nc(C(C)(C)C)cc2NC(=O)Nc2ccc(OCCN3CCOCC3)c3ccccc23)cn1`, in series [7], the concentration at 1.5 h came to 80 µg/mL. Besides, the Kd in series [1] is 0.87 nM. For the same compound, the EC50 in series [4] is 42 nM; in [5], more than 10000 nM. Moreover, the Tm in series [2] stood at 59.1 °C. In [8], this compound yielded an inhibition of 40%.

As to `Cc1ccc(-n2nc(C(C)(C)C)cc2NC(=O)Nc2ccc(OCCN3CCOCC3)c3ccccc23)cc1` [DORAMAPIMOD], the values for the concentration at 1.5 h in series [9] and in series [7] were 30 µg/mL and 75 µg/mL, respectively. Also, the logP in [10] turned out to be 4.6. In addition, the EC50 in [4] was determined as 18 nM; in series [5], 780 nM. Also, the Tm in series [2] came out at 63.5 °C. The inhibition in series [11] is 63%; in series [8], 84%.

Turning to `Cc1ccc(-n2nc(C(C)(C)C)cc2NC(=O)Nc2ccc(OCCN3C[C@H](C)O[C@@H](C)C3)c3ccccc23)cc1`, the concentration at 1.5 h came out at 4.2 µg/mL in [9] and 25 µg/mL in [7]. For the same compound, in series [1], the Kd is 0.096 nM. The EC50 turned out to be 16 nM in series [4] and 770 nM in series [5]. In addition, the Tm in series [2] was 62.1 °C. The compound also had an inhibition in [8] of 50%. The inhibition result in [6] was “inactive”.

For the compound `Cc1ccc(-n2nc(C(C)(C)C)cc2NC(=O)Nc2ccc(OCCN3CC[S+]([O-])CC3)c3ccccc23)cc1`, the concentration at 1.5 h in [7] is 62.8 µg/mL. Moreover, the Kd in [1] was 0.4 nM. Moreover, the EC50 in series [4] is 50 nM; in [5], 1300 nM. Moreover, in [2], the Tm was found to be 60.2 °C. Besides, in series [8], the inhibition was 84%.

For `Cc1ccc(-n2nc(C(C)(C)C)cc2NC(=O)Nc2ccc(OCCN3CCOCC3)c3ccccc23)cn1`, the values for the concentration at 1.5 h in series [9] and in series [7] were 13 µg/mL and 54 µg/mL, respectively. This compound gave a logP in [10] of 3.6. Further, in series [1], the Kd was 0.18 nM. The EC50 in [4] came out at 19 nM; in [5], 530 nM. In addition, the Tm in series [2] stood at 61.3 °C. The inhibition stood at 86% in [11] and 87% in series [8].

For `Cc1ccc(-n2nc(C(C)(C)C)cc2NC(=O)Nc2ccc(OCCN3CCSCC3)c3ccccc23)cc1`, the Kd in [1] was 5.9 nM. Moreover, in [2], the Tm came out at 56.6 °C.

As to `CC(C)c1cc(NC(=O)Nc2ccc(OCCN3CCOCC3)c3ccccc23)n(-c2ccccc2)n1`, in series [1], the Kd was 3.4 nM. Moreover, the Tm in series [2] was 56.6 °C.

In the case of `CC(=O)Nc1ccc(-n2nc(C(C)(C)C)cc2NC(=O)Nc2ccc(OCCN3CCOCC3)c3ccccc23)cc1`, the Kd in [1] was 64 nM. In addition, the Tm in series [2] was 53.4 °C.

`Cc1ccc(-n2nc(C(C)(C)C)cc2NC(=O)Nc2ccc(OCCN3CCCCC3)c3ccccc23)cc1`: the Kd in series [1] was 14 nM. The Tm in series [2] was 55.4 °C.

Consider `COc1ccc(CCOc2ccc(NC(=O)Nc3cc(C(C)(C)C)nn3-c3ccc(C)cc3)c3ccccc23)cc1OC`, for which the dissociation constant Kd in series [1] was 3.5 nM. Further, the Tm in [2] stood at 57.3 °C.

For the compound `O=C(Nc1ccc(OCCN2CCOCC2)c2ccccc12)Nc1ccnn1-c1ccccc1`, the Kd in series [1] is 2400 nM. For the same compound, the Tm in series [2] is 49.1 °C.

As to `CCOc1ccc(NC(=O)Nc2cc(C(C)(C)C)nn2-c2ccc(C)cc2)c2ccccc12`, in series [1], the Kd was 11 nM. For the same compound, the Tm in series [2] amounted to 55.5 °C.

Regarding `Cc1ccc(-n2nc(C(C)(C)C)cc2NC(=O)Nc2ccc(OCCc3cccnc3)c3ccccc23)cc1`, in series [1], the Kd was 0.52 nM. The Tm in series [2] came to 59.8 °C.

On to `CC(C)(C)c1cc(NC(=O)Nc2ccc(OCCN3CCOCC3)c3ccccc23)n(-c2cccc(N)c2)n1`, for which the concentration at 1.5 h in series [9] worked out at 1.4 µg/mL. Besides, the Kd in series [1] is 0.23 nM. The EC50 in [4] turned out to be 11 nM; in series [5] it was 1600 nM. In addition, the Tm in [2] is 60.9 °C. In addition, the inhibition result in [6] was “inactive”.

On to `CC(C)(C)c1cc(NC(=O)Nc2ccc(OCCN3CCOCC3)c3ccccc23)n(-c2ccccc2)n1`, for which the results for the concentration at 1.5 h in series [9] and in [7] were 5.4 µg/mL and 38 µg/mL, respectively. Also, the Kd in series [1] was 0.23 nM. Further, the EC50 in series [4] worked out at 9 nM; in [5], 3400 nM. Further, the Tm in series [2] was 61 °C. The inhibition in [11] came out at 57%; in series [8], 81%.

For the compound `CC(=O)Nc1cccc(-n2nc(C(C)(C)C)cc2NC(=O)Nc2ccc(OCCN3CCOCC3)c3ccccc23)c1`, the Kd in series [1] was 9.9 nM. Further, in series [2], the Tm is 55.9 °C.

As for `Cn1nc(C(C)(C)C)cc1NC(=O)Nc1ccc(OCCN2CCOCC2)c2ccccc12`, the equilibrium dissociation constant (Kd) in [1] is 26 nM. Also, the Tm in series [2] is 54.5 °C.

For the compound `CC(C)(C)c1cc(NC(=O)Nc2ccc(OCCN3CCOCC3)c3ccccc23)n(Cc2ccccc2)n1`, the Kd in series [1] was 64 nM. Further, the Tm in series [2] worked out at 53.4 °C.

On to `Cc1ccc(-n2nc(C(C)(C)C)cc2NC(=O)Nc2ccc(OCCn3ccnc3)c3ccccc23)cc1`, for which the concentration at 1.5 h in series [7] turned out to be 7 µg/mL. Also, the Kd in series [1] is 0.074 nM. Moreover, the figures for the EC50 in series [4] and in [5] were 36 nM and 1100 nM, respectively. In addition, the Tm in [2] amounted to 62.4 °C. The inhibition in series [8] worked out at 81%.

`Cc1ccc(-n2nc(C(C)(C)CO)cc2NC(=O)Nc2ccc(OCCN3CCOCC3)c3ccccc23)cc1`: in series [1], the Kd was 56 nM. In addition, the Tm in series [2] turned out to be 53 °C.

Regarding `Cc1ccc(-n2nc(C(C)(C)C)cc2NC(=O)Nc2ccc(OCCc3ccncc3)c3ccccc23)cc1`, in [7], the concentration at 1.5 h worked out at 30 µg/mL. Moreover, in series [1], the Kd was 0.1 nM. Besides, the EC50 turned out to be 20 nM in series [4] and 820 nM in [5]. For the same compound, the Tm in series [2] worked out at 62.4 °C. This compound displayed an inhibition in series [8] of 88%.

The Kd is the concentration at which binding is half-saturated. One may read the EC50 as the concentration giving half of the maximal effect. Higher therefore signals lower potency in that assay. For orientation: inhibition means the share of the control response that was lost under treatment. What is called logP is the decadic logarithm of the partition coefficient of the neutral form, usually between octanol and water.
